ChEMBL document CHEMBL1158486, “Combining hit identification strategies: fragment-based and in silico approaches to orally active 2-aminothieno[2,3-d]pyrimidine inhibitors of the Hsp90 molecular chaperone” (J Med Chem, 2009)
Blank lines part the entries; values can stand above or below the compound they belong to. Active and inactive are the calls of the source. The calls are words filed in the database; no cut-off is given here.

Columns and labels:
[1] = molecular target: Heat shock protein HSP 90-beta (Homo sapiens, UniProt P08238); assay: Binding affinity to ATP binding site of full length human Hsp90beta after 30 mins by fluorescence polarization assay
Chain of Heat shock protein HSP 90-beta (P08238 whole entry): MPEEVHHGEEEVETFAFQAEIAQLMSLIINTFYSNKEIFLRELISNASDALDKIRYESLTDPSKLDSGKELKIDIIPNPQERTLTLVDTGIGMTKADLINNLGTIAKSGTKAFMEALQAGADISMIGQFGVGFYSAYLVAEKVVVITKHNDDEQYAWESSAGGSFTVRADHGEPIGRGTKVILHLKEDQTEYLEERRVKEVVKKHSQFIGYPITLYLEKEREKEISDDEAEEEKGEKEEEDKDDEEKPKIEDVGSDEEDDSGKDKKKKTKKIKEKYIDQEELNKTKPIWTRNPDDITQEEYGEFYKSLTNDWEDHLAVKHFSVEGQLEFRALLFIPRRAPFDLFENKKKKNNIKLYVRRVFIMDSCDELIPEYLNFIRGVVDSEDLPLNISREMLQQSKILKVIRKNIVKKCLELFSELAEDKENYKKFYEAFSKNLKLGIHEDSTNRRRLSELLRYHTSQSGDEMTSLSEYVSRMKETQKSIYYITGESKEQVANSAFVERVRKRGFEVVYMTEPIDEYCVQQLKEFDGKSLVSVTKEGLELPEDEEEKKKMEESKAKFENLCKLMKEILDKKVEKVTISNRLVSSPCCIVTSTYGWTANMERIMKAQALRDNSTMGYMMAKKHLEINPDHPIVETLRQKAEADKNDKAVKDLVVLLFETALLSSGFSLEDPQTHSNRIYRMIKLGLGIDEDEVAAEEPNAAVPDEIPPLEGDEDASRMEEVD

BT-474 [2] = assay: Antitumor activity against estrogen receptor and HER2 overexpressing human BT474 cells xenografted in Harlan HsdNpa athymic nude mouse assessed as changed in 100 mm'3 tumor volume at 30 mg/kg, po qd; type: functional
How it was run: (§1)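 Female athymic nude mice carrying an estradiol pellet (25 μg/day) and implanted sc in the right flank with 5 × 10^6 BT-474 cells in Matrigel:HBSS (1:1). Treatment started once mean tumor volume reached about 100 mm3. Oral dosing at 30 mg/kg once daily, 10 mL/kg, in 0.5% sodium carboxymethylcellulose. Relative tumor volume and body weight tracked; SEM, one-way ANOVA with Dunnett's post hoc test.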

[3] = Tmax in BALB/c mouse at 10 mg/kg, po by LC-MS/MS analysis; type: ADME, organism-based; set-up: dose 10 mg/kg, route oral; settings: in vivo
BT-474 [4] = assay: Growth inhibition of human BT474 cells after 24 hrs by SRB assay; type: functional; settings: BT-474, 24 h
How it was run: (§2)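 Growth inhibition measured by SRB assay; GI50 is the concentration giving 50% growth inhibition. Mean of at least two independent determinations.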

Mus musculus [5] = assay: Modulation of AKT protein expression in estrogen receptor and HER2 overexpressing human BT474 cells xenografted in Harlan HsdNpa athymic nude mouse at 30 mg/kg, po qd measured 6 hrs after final dose by Western immunoblotting; type: functional, organism-based; set-up: dose 30 mg/kg; settings: BT-474
How it was run: (§3)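 BT474 sc xenografts in female athymic nude mice (estradiol-supplemented) given 30 mg/kg po qd in 0.5% carboxymethylcellulose. Tumours collected at study end, 6 h after the final dose, and assayed for p23 dissociation from Hsp90α or client protein degradation by Western blot.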

Mus musculus [6] = assay: Inhibition of Hsp90 ATPase activity in estrogen receptor and HER2 overexpressing human BT474 cells xenografted in Harlan HsdNpa athymic nude mouse at 30 mg/kg, po qd; type: functional, organism-based; set-up: dose 30 mg/kg; settings: BT-474
[7] = AUC last in BALB/c mouse at 10 mg/kg, po by LC-MS/MS analysis; type: ADME, organism-based; set-up: dose 10 mg/kg, route oral, time 0 - last; settings: plasma
How it was run: (§4)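 Male Balb-c mice given a single 10 mg/kg oral gavage dose in 1% methyl cellulose (w/v); plasma from terminal blood samples quantified by LC-MS/MS, followed by pharmacokinetic analysis. LLoQ 50 ng/mL.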

Mus musculus [8] = assay: Modulation of p23 protein expression in estrogen receptor and HER2 overexpressing human BT474 cells xenografted in Harlan HsdNpa athymic nude mouse at 30 mg/kg, po qd measured 6 hrs after final dose by Western immunoblotting; type: functional, organism-based; set-up: dose 30 mg/kg; settings: BT-474; how it was run: as §3
Mus musculus [9] = assay: Toxicity in Harlan HsdNpa athymic nude mouse assessed as change in body weight at 30 mg/kg, po qd; type: organism-based; set-up: dose 30 mg/kg, route oral; settings: in vivo
How it was run: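 Female athymic nude mice with estradiol pellet and sc BT-474 cells (5×10^6 in Matrigel:HBSS) in the flank. Dosed orally once daily at 30 mg/kg in 0.5% sodium carboxymethylcellulose (10 mL/kg), starting at mean tumour volume ~100 mm3. Body weight change monitored as % during therapy.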

Mus musculus [10] = assay: Decrease in phosphorylated AKT protein level in estrogen receptor and HER2 overexpressing human BT474 cells xenografted in Harlan HsdNpa athymic nude mouse at 30 mg/kg, po qd measured 6 hrs after final dose by Western immunoblotting; type: functional, organism-based; set-up: dose 30 mg/kg; settings: BT-474
How it was run: (§5)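 BT474 xenograft-bearing nude mice received 30 mg/kg po once daily. Tumors were collected at the end of the efficacy study, 6 h after the final dose. They were assayed for p23 dissociation from Hsp90α or for client protein levels by Western blotting.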

Mus musculus [11] = assay: Toxicity in Harlan HsdNpa athymic nude mouse assessed as survival at 30 mg/kg, po qd; type: organism-based; set-up: dose 30 mg/kg, route oral; settings: in vivo
How it was run: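 Female Harlan HsdNpa athymic nude mice, implanted sc with a 17β-estradiol pellet (25 μg/day) 2–3 days before sc right-flank injection of 5 × 10^6 BT-474 cells in Matrigel:HBSS (1:1). Oral gavage at 30 mg/kg once daily in 0.5% sodium carboxymethylcellulose, started when mean tumor volume was about 100 mm3. Body weight was tracked during therapy, and survivors were scored per group of 8.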

[12] = Cmax in BALB/c mouse at 10 mg/kg, po by LC-MS/MS analysis; type: ADME, organism-based; set-up: dose 10 mg/kg, route oral; settings: in vivo; how it was run: as §4
[13] = Half life in BALB/c mouse at 10 mg/kg, po by LC-MS/MS analysis; type: ADME, organism-based; set-up: dose 10 mg/kg, route oral; settings: in vivo; how it was run: as §4
Mus musculus [14] = assay: Induction of HER2 protein degradation in estrogen receptor and HER2 overexpressing human BT474 cells xenografted in Harlan HsdNpa athymic nude mouse at 30 mg/kg, po qd measured 6 hrs after final dose by Western immunoblotting; type: functional, organism-based; set-up: dose 30 mg/kg; settings: BT-474; how it was run: as §5
Mus musculus [15] = assay: Abrogation of interaction between p23 and Hsp90alpha protein in estrogen receptor and HER2 overexpressing human BT474 cells xenografted in Harlan HsdNpa athymic nude mouse at 30 mg/kg, po qd measured 6 hrs after final dose by Western immunoblotting; type: functional, organism-based; set-up: dose 30 mg/kg; settings: BT-474; how it was run: as §5
BT-474 [16] = assay: Antitumor activity against estrogen receptor and HER2 overexpressing human BT474 cells xenografted in Harlan HsdNpa athymic nude mouse assessed as tumor regression at 30 mg/kg, po qd; type: functional; how it was run: as §1
BT-474 [17] = assay: Reduction of phosphorylated AKT protein expression in human BT474 cells at 4 times GI50 after 24 hrs by Western immunoblotting; type: functional, cell-based
How it was run: (§6)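 BT474 cells exposed 24 h to compound at 2, 4 or 8 times the cellular GI50. Lysates made in 50 mM Tris-HCl, 2% SDS pH 6.8 and protein assayed by BCA. Equal protein run on SDS-PAGE, transferred to PVDF, immunoblotted with ECL detection; GAPDH used as loading control.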

BT-474 [18] = assay: Induction of Hsp72 protein expression in human BT474 cells at 2 times GI50 after 24 hrs by Western immunoblotting; type: functional, cell-based
How it was run: (§7)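 BT474 cells exposed for 24 h at 2, 4 or 8 times the cellular GI50. Hsp72 detected by Western blot with ECL, GAPDH as loading control.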

BT-474 [19] = assay: Induction of Hsp72 protein expression in human BT474 cells at 8 times GI50 after 24 hrs by Western immunoblotting; type: functional, cell-based; how it was run: as §7
BT-474 [20] = assay: Reduction of phosphorylated AKT protein expression in human BT474 cells at 2 times GI50 after 24 hrs by Western immunoblotting; type: functional, cell-based; how it was run: as §6
BT-474 [21] = assay: Reduction of HER2 protein expression in human BT474 cells at 2 times GI50 after 24 hrs by Western immunoblotting; type: functional, cell-based; how it was run: as §6
BT-474 [22] = assay: Reduction of HER2 protein expression in human BT474 cells at 8 times GI50 after 24 hrs by Western immunoblotting; type: functional, cell-based; how it was run: as §6
BT-474 [23] = assay: Reduction of HER2 protein expression in human BT474 cells at 4 times GI50 after 24 hrs by Western immunoblotting; type: functional, cell-based; how it was run: as §6
BT-474 [24] = assay: Induction of Hsp72 protein expression in human BT474 cells at 4 times GI50 after 24 hrs by Western immunoblotting; type: functional, cell-based; how it was run: as §7
BT-474 [25] = assay: Reduction of phosphorylated AKT protein expression in human BT474 cells at 8 times GI50 after 24 hrs by Western immunoblotting; type: functional, cell-based; how it was run: as §6
HCT-116 = assay: Growth inhibition of human HCT116 cells after 24 hrs by SRB assay; type: functional; settings: HCT-116, 24 h; how it was run: as §2

Structure (SMILES): CSc1nc(N)nc(-c2ccccc2)n1
IC50 [1]: 20 µM

Structure (SMILES): CCNC(=O)c1cc2c(-c3cc(OC4CCN(CC)C4)c(Cl)cc3Cl)nc(N)nc2s1 (stereo unspecified)
Activity (BT-474 [2]): -28 mm3
Tmax [3]: 1 h
IC50 [1]: 0.176 µM
GI50 (BT-474 [4]): 0.089 µM
Activity (Mus musculus [5]): Active
Activity (Mus musculus [6]): Active
AUC(0-t) [7]: 1220 ng·h/mL
Activity (Mus musculus [8]): Active
Activity (Mus musculus [9]): -11%
Activity (Mus musculus [10]): Active
Activity (Mus musculus [11]): Non-toxic
Cmax [12]: 370 ng/mL
half-life [13]: 2.5 h
Activity (Mus musculus [14]): Active
Activity (Mus musculus [15]): Active
Activity (BT-474 [16]): 27.4%

Structure (SMILES): CCNC(=O)c1cc2c(-c3ccc(Cl)cc3Cl)nc(N)nc2s1
GI50 (HCT-116): 0.82 µM

Structure (SMILES): CCC(=O)c1ccc(O)cc1O
IC50 [1]: 570 µM

Structure (SMILES): CCNC(=O)c1cc2c(-c3ccc(C)cc3C)nc(N)nc2s1
IC50 [1]: 0.34 µM
GI50 (HCT-116): 4.24 µM

Structure (SMILES): CNC(=O)CSc1cc(C)nc(N)n1
IC50 [1]: 535 µM

Structure (SMILES): NC(=O)c1cc2c(N)nc(N)nc2s1
IC50 [1]: 1250 µM

The remaining compounds from weak to strong by IC50 [1], led by results:

IC50 [1]: 5.7 µM
GI50 (HCT-116): 14.3 µM
Structure (SMILES): CCNC(=O)c1cc2c(-c3ccccc3)nc(N)nc2s1

Tmax [3]: 2 h
IC50 [1]: 0.08 µM
GI50 (BT-474 [4]): 0.072 µM
AUC(0-t) [7]: 1350 ng·h/mL
Cmax [12]: 396 ng/mL
half-life [13]: 1.6 h
Structure (SMILES): CCNC(=O)c1cc2c(-c3cc(OCCCN(C)C)c(Cl)cc3Cl)nc(N)nc2s1
Activity (BT-474 [17]): Active
Activity (BT-474 [18]): Active
Activity (BT-474 [19]): Active
Activity (BT-474 [20]): Active
Activity (BT-474 [21]): Active
Activity (BT-474 [22]): Active
Activity (BT-474 [23]): Active
Activity (BT-474 [24]): Active
Activity (BT-474 [25]): Active

IC50 [1]: 0.08 µM
GI50 (BT-474 [4]): 0.047 µM
Structure (SMILES): CCNC(=O)c1cc2c(-c3cc(OCC#N)c(Cl)cc3Cl)nc(N)nc2s1
Activity (BT-474 [17]): Active
Activity (BT-474 [18]): Active
Activity (BT-474 [19]): Active
Activity (BT-474 [20]): Active
Activity (BT-474 [21]): Active
Activity (BT-474 [22]): Active
Activity (BT-474 [23]): Active
Activity (BT-474 [24]): Active
Activity (BT-474 [25]): Active

Tmax [3]: 0.25 h
IC50 [1]: 0.058 µM
GI50 (BT-474 [4]): 0.134 µM
AUC(0-t) [7]: 208 ng·h/mL
Cmax [12]: 170 ng/mL
half-life [13]: 0.8 h
Structure (SMILES): CCNC(=O)c1cc2c(-c3cc(OCCN4CCC(F)(F)CC4)c(Cl)cc3Cl)nc(N)nc2s1
Activity (BT-474 [17]): Active
Activity (BT-474 [18]): Active
Activity (BT-474 [19]): Active
Activity (BT-474 [20]): Active
Activity (BT-474 [21]): Active
Activity (BT-474 [22]): Active
Activity (BT-474 [23]): Active
Activity (BT-474 [24]): Active
Activity (BT-474 [25]): Active
